Results: ChEMBL document CHEMBL3525906, “A comprehensive assessment of repaglinide metabolic pathways: impact of choice of in vitro system and relative enzyme contribution to in vitro clearance” (Drug Metab Dispos, 2012)

Columns and labels:
[1] = Drug metabolism in human hepatic S9 fraction assessed as 2-despiperidyl-2-(5-carboxypentylamine) repaglinide formation by LC-MS/MS method; type: ADME, Liver
[2] = Drug metabolism in human hepatic S9 fraction assessed as 2-despiperidyl-2-amino repaglinide formation measured per mg of protein at 0.5 to 150 uM by LC-MS/MS method; type: ADME, Liver; conditions: s9, 150 µM
[3] = Drug metabolism in human hepatocytes assessed as 3'-hydroxy repaglinide formation by LC-MS/MS method; type: ADME, cell-based, Hepatocyte
Cytochrome P450 3A4 [4] = molecular target: T1, Cytochrome P450 3A4 (Homo sapiens, UniProt P08684); assay: Fraction metabolism via CYP3A4 in human hepatic S9 fraction; type: ADME, Liver
T1 sequence (P08684 whole entry): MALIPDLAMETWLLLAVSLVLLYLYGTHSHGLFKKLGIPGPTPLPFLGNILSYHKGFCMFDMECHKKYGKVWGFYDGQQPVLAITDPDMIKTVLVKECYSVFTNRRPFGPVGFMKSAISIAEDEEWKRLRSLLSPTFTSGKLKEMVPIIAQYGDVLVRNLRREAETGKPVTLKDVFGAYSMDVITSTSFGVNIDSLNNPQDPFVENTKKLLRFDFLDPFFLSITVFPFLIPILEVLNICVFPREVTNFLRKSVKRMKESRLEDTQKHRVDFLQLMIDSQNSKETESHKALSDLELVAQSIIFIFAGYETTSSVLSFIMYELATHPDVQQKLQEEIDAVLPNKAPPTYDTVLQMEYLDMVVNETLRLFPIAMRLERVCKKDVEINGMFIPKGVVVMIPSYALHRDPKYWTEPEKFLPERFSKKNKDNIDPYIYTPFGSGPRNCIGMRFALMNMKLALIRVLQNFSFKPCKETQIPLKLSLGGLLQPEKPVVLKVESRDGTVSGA

[5] = Drug metabolism in human hepatic S9 fraction assessed as glucuronide formation measured per mg of protein at 0.5 to 150 uM by LC-MS/MS method; type: ADME, Liver; conditions: s9, 150 µM
Liver microsome [6] = assay: Unbound intrinsic clearance in human liver microsomes assessed as glucuronide formation measured per mg of protein at 0.5 to 150 uM by LC-MS/MS method; type: ADME
Homo sapiens [7] = species: Homo sapiens; assay: Drug metabolism in human patient assessed as fold change in metabolite M2/M4 AUC ratio at 0.25 mg co-treated with atorvastatin relative to atorvastatin non-treated patient; type: ADME, organism-based; conditions: in vivo
[8] = Drug metabolism in human hepatic S9 fraction assessed as 3'-hydroxy repaglinide formation by LC-MS/MS method; type: ADME, Liver
[9] = Unbound intrinsic clearance in human hepatic S9 fraction assessed as 2-despiperidyl-2-(5-carboxypentylamine) repaglinide formation measured per mg of protein at 0.5 to 150 uM by LC-MS/MS method; type: ADME, tissue-based, Liver; conditions: s9, 150 µM
Homo sapiens [10] = species: Homo sapiens; assay: Drug metabolism in human patient assessed as fold change in metabolite M2/M1 AUC ratio at 0.25 mg co-treated with telithromycin and montelukast relative to telithromycin and montelukast non-treated patient; type: ADME, organism-based; conditions: in vivo
Homo sapiens [11] = species: Homo sapiens; assay: Ratio of AUC in variable SLCO1B1 genotype human patient at 0.25 mg to AUC in variable SLCO1B1 genotype human patient at 0.25 mg co-treated with gemfibrozil; type: ADME, organism-based; conditions: in vivo
[12] = Fraction metabolism via UGT in human hepatic S9 fraction; type: ADME, Liver
Hepatocyte [13] = assay: Unbound intrinsic clearance in human hepatocytes assessed as 2-despiperidyl-2-amino repaglinide formation measured per 10^6 cells at 0.5 to 150 uM by LC-MS/MS method; type: ADME, cell-based
[14] = Drug metabolism in human hepatic S9 fraction assessed as 2-despiperidyl-2-amino repaglinide formation by LC-MS/MS method; type: ADME, Liver
Liver microsome [15] = assay: Unbound intrinsic clearance in human liver microsomes assessed as 2-despiperidyl-2-amino repaglinide formation measured per mg of protein at 0.5 to 150 uM by LC-MS/MS method; type: ADME
Outline: (§1)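 Pooled HLM, 0.3 mg/ml, in 0.1 M phosphate pH 7.4 with 10 mM MgCl2 and NADPH regenerating system. Repaglinide at 8 levels, 0.5-150 μM; 37°C, 10 min. Metabolites by LC-MS/MS against authentic standards; fu_inc 0.85. Duplicates on three occasions.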

Homo sapiens [16] = species: Homo sapiens; assay: Ratio of AUC in human patient at 0.25 mg to AUC in human patient at 0.25 mg co-treated with telithromycin; type: ADME, organism-based; conditions: in vivo
[17] = Fraction metabolism via UGT in human liver microsomes; type: ADME
Hepatocyte [18] = assay: Drug metabolism in human hepatocytes assessed as 2-despiperidyl-2-(5-carboxypentylamine) repaglinide formation measured per 10^6 cells at 0.5 to 150 uM by LC-MS/MS method; type: ADME, cell-based
Liver microsome [19] = assay: Drug metabolism in human liver microsomes assessed as 3'-hydroxy repaglinide formation measured per mg of protein at 0.5 to 150 uM by LC-MS/MS method; type: ADME
Cytochrome P450 3A4 [20] = molecular target: T1, Cytochrome P450 3A4; assay: Unbound intrinsic clearance in human recombinant CYP3A4 expressed in insect cells assessed as enzyme-mediated 2-despiperidyl-2-amino repaglinide formation per nanomole of protein at 0.5 to 150 uM by LC-MS/MS method; type: ADME
Cytochrome P450 3A4 [21] = molecular target: T1, Cytochrome P450 3A4; assay: Fraction metabolism via CYP3A4 in human hepatocytes; type: ADME, cell-based, Hepatocyte
Homo sapiens [22] = species: Homo sapiens; assay: Drug metabolism in variable SLCO1B1 genotype containing human patient assessed as fold change in metabolite M2/M1 AUC ratio at 0.25 mg co-treated with gemfibrozil relative to gemfibrozil non-treated patient; type: ADME, organism-based; conditions: in vivo
Hepatocyte [23] = assay: Drug metabolism in human hepatocytes assessed as 2-despiperidyl-2-amino repaglinide formation measured per 10^6 cells at 0.5 to 150 uM by LC-MS/MS method; type: ADME, cell-based
Homo sapiens [24] = species: Homo sapiens; assay: Drug metabolism in human patient assessed as fold change in metabolite M2/M1 AUC ratio at 0.25 mg co-treated with atorvastatin relative to atorvastatin non-treated patient; type: ADME, organism-based; conditions: in vivo
Hepatocyte [25] = assay: Drug metabolism in human hepatocytes assessed as glucuronide formation measured per 10^6 cells at 0.5 to 150 uM by LC-MS/MS method; type: ADME, cell-based
Homo sapiens [26] = species: Homo sapiens; assay: Ratio of AUC in human patient at 0.25 mg to AUC in human patient at 0.25 mg co-treated with gemfibrozil and itraconazole; type: ADME, organism-based; conditions: in vivo
[27] = Half life in type 2 diabetes patient; type: ADME, organism-based; conditions: human, in vivo
Liver microsome [28] = assay: Drug metabolism in human liver microsomes assessed as 2-despiperidyl-2-(5-carboxypentylamine) repaglinide formation measured per mg of protein at 0.5 to 150 uM by LC-MS/MS method; type: ADME
Homo sapiens [29] = species: Homo sapiens; assay: Ratio of AUC in human patient at 0.25 mg to AUC in human patient at 0.25 mg co-treated with telithromycin and montelukast; type: ADME, organism-based; conditions: in vivo
Homo sapiens [30] = species: Homo sapiens; assay: Drug metabolism in human patient assessed as fold change in metabolite M2/M1 AUC ratio at 0.25 mg co-treated with telithromycin relative to telithromycin non-treated patient; type: ADME, organism-based; conditions: in vivo
[31] = Unbound intrinsic clearance in human hepatic S9 fraction assessed as 2-despiperidyl-2-amino repaglinide formation measured per mg of protein at 0.5 to 150 uM by LC-MS/MS method; type: ADME, tissue-based, Liver; conditions: s9, 150 µM
Liver microsome [32] = assay: Unbound intrinsic clearance in human liver microsomes assessed as 2-despiperidyl-2-(5-carboxypentylamine) repaglinide formation measured per mg of protein at 0.5 to 150 uM by LC-MS/MS method; type: ADME; outline: as §1
Liver microsome [33] = assay: Drug metabolism in human liver microsomes assessed as glucuronide formation measured per mg of protein at 0.5 to 150 uM by LC-MS/MS method; type: ADME
Liver microsome [34] = assay: Drug metabolism in human liver microsomes assessed as glucuronide formation by LC-MS/MS method; type: ADME
[35] = Drug metabolism in human hepatocytes assessed as 2-despiperidyl-2-amino repaglinide formation by LC-MS/MS method; type: ADME, cell-based, Hepatocyte
[36] = Drug metabolism in human hepatic S9 fraction assessed as 3'-hydroxy repaglinide formation measured per mg of protein at 0.5 to 150 uM by LC-MS/MS method; type: ADME, Liver; conditions: s9, 150 µM
Homo sapiens [37] = species: Homo sapiens; assay: Ratio of AUC in human patient at 0.25 mg to AUC in human patient at 0.25 mg co-treated with atorvastatin; type: ADME, organism-based; conditions: in vivo
Homo sapiens [38] = species: Homo sapiens; assay: Drug metabolism in human patient assessed as fold change in metabolite M2/M4 AUC ratio at 0.25 mg co-treated with telithromycin and montelukast relative to telithromycin and montelukast non-treated patient; type: ADME, organism-based; conditions: in vivo
Homo sapiens [39] = species: Homo sapiens; assay: Ratio of AUC in human patient at 0.25 mg to AUC in human patient at 0.25 mg co-treated with gemfibrozil; type: ADME, organism-based; conditions: in vivo

Q: What does the source list for `CCOc1cc(CC(=O)N[C@@H](CC(C)C)c2ccccc2N2CCCCC2)ccc1C(=O)O` [REPAGLINIDE]?
A: Km [1]: 47 µM; Vmax [2]: 24 pmol/min/mg; Km [3]: 13 µM; Fm (Cytochrome P450 3A4 [4]): 0.39; Vmax [5]: 46 pmol/min/mg; CL free (Liver microsome [6]): 5.6 µL/min/mg; fold change (FC) (Homo sapiens [7]): 0.87; Km [8]: 13 µM; CL free [9]: 3.7 µL/min/mg; fold change (FC) (Homo sapiens [10]): 4.3; Ratio (Homo sapiens [11]): 7.3; Fm [12]: 0.2; CL free (Hepatocyte [13]): 0.75 uL/min/10^6cells; Km [14]: 58 µM; CL free (Liver microsome [15]): 4.1 µL/min/mg; Ratio (Homo sapiens [16]): 1.8; Fm [17]: 0.19; Vmax (Hepatocyte [18]): 80 pmol/min/10^6cells; Vmax (Liver microsome [19]): 130 pmol/min/mg; CL free (Cytochrome P450 3A4 [20]): 120 µL/min/nmol; Fm (Cytochrome P450 3A4 [21]): 0.41; fold change (FC) (Homo sapiens [22]): 0.38; Vmax (Hepatocyte [23]): 23 pmol/min/10^6cells; fold change (FC) (Homo sapiens [24]): 1.05; Vmax (Hepatocyte [25]): 5.7 pmol/min/10^6cells; Ratio (Homo sapiens [26]): 19; half-life [27]: 1 h; Vmax (Liver microsome [28]): 28 pmol/min/mg; Ratio (Homo sapiens [29]): 1.9; fold change (FC) (Homo sapiens [30]): 3.9; CL free [31]: 0.76 µL/min/mg; CL free (Liver microsome [32]): 1.4 µL/min/mg; Vmax (Liver microsome [33]): 170 pmol/min/mg; Km (Liver microsome [34]): 37 µM; Km [35]: 58 µM; Vmax [36]: 18 pmol/min/mg; Ratio (Homo sapiens [37]): 1.2; fold change (FC) (Homo sapiens [38]): 0.82; Ratio (Homo sapiens [39]): 8.1
